This is an account of results in ChEMBL document CHEMBL1641583, “Design, synthesis, and biological evaluation of N-acetyl-S-(p-chlorophenylcarbamoyl)cysteine and its analogs as a novel class of anticancer agents” (Bioorg Med Chem, 2011).

Structures are written as SMILES. Values after ≈ are worked out from the molar mass of the structure shown. Active and inactive are the calls of the source. The rule behind the calls is not given here. Some results are limits rather than exact numbers.

Series [1] has as its system OVCAR-3. In words: Cytotoxicity against human OVCAR3 cells after 6 days by MTT assay. It counts as functional, cell-based. As to conditions: OVCAR-3, 144 h.
The nature of series [2]: Cytotoxicity against human GC3/C1 cells after 6 days by MTT assay. The settings on record: GC3/C1, 144 h. It counts as functional, cell-based.
For series [3], the system named is UACC-62. As to the kind of experiment: Cytotoxicity against human UACC62 cells after 6 days by MTT assay. The settings on record: UACC-62, 144 h. It counts as functional, cell-based.
Series [4] deals with UACC-62. As to the kind of experiment: Cytotoxicity against human UACC62 cells after 1 to 3 days by MTT assay. Type of series: functional, cell-based.
The subject of series [5] is SK-MEL-2. As to the kind of experiment: Cytotoxicity against human SK-MEL-2 cells after 6 days by MTT assay. It counts as functional, cell-based. As to conditions: SK-MEL-2, 144 h.
In series [6] the test system is OVCAR-3. As to the kind of experiment: Cytotoxicity against human OVCAR3 cells after 1 to 3 days by MTT assay. It counts as functional, cell-based.
Series [7] is described as follows: Solubility of the compound in 0.1 M phosphate buffer at pH 7.4. Type of series: physicochemical. In short, it runs like this: (§1)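 Solubility measured in ethyl acetate and in 0.1 M phosphate buffer pH 7.4; reported in mg/mL.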
Series [8] in a line: Solubility of the compound in ethyl acetate. Type of series: physicochemical. An outline of the steps:
as §1

Series [9] deals with SK-MEL-2. As to the kind of experiment: Cytotoxicity against human SK-MEL-2 cells after 1 to 3 days by MTT assay. It counts as functional, cell-based.
The subject of series [10] is UACC-62. In words: Ratio of compound IC50 to dacarbazine IC50 for human UACC62 cells. It counts as functional.
Series [11] deals with SK-MEL-2. As to the kind of experiment: Ratio of compound IC50 to dacarbazine IC50 for human SK-MEL-2 cells. Type of series: functional.
Series [12] is described as follows: Cytotoxicity against african green monkey CV1 cells after 6 days by MTT assay. It counts as cell-based. The settings on record: Chlorocebus aethiops, CV-1, 144 h.
For the next series, the system named is PC-3. In words: Cytotoxicity against human PC3 cells after 6 days by MTT assay. It counts as functional, cell-based.
For series [13], the system named is UACC-62. In words: Induction of apoptosis in human UACC62 cells assessed as translocation of phosphatidylserine from inner layer to outer layer of cell membrane after 6 days using annexin V staining by flow cytometry. It counts as functional, cell-based. In short, it runs like this: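 UACC-62 plated and dosed in 96-well format as for cytotoxicity, 6 days; adherent plus floating cells trypsinized, PBS-washed, 1×10^6 cells/mL in annexin-binding buffer; ~1×10^5 cells stained with Alexa Fluor 488 annexin V and PI 15 min dark, room temperature; early plus late apoptotic fractions summed by flow cytometry; mean ± SD, three experiments.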

Another series deals with A-431. As to the kind of experiment: Cytotoxicity against human A431 cells after 6 days by MTT assay. It counts as functional, cell-based.
A short description of series [14]: Cell cycle arrest in human GC3/C1 cells assessed as DNA accumulation at 0.01 to 1 uM after 6 days using propidium iodide staining by flow cytometry. Type of series: functional, cell-based. An outline of the steps:
(§2)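 Cells seeded in 75 cm² flasks (GC3/c1 0.3 million, UACC-62 0.14 million) in RPMI 1640/10% FBS, exposed 6 days; adherent cells only trypsinized, PBS-washed, 1 million fixed in 70% ethanol at 4 °C, RNase A 30 min 37 °C, propidium iodide 30 min dark at room temperature; DNA content by flow cytometry; mean ± SD, three independent experiments.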

Another series has as its system UO-31. In words: Cytotoxicity against human UO31 cells after 6 days by MTT assay. Type of series: functional, cell-based.
In series [15] the test system is UACC-62. In words: Induction of apoptosis in human UACC62 cells assessed as translocation of phosphatidylserine from inner layer to outer layer of cell membrane at > 1 uM after 6 days using annexin V staining by flow cytometry. Type of series: functional, cell-based.
Another series has as its system NCI-H226. As to the kind of experiment: Cytotoxicity against human NCI-H226 cells after 6 days by MTT assay. It counts as functional, cell-based.
The test system of series [16] is UACC-62. As to the kind of experiment: Cell cycle arrest in human UACC62 cells assessed as DNA accumulation at 0.01 to 1 uM after 6 days using propidium iodide staining by flow cytometry. Type of series: functional, cell-based. In short, it runs like this:
as §2

For `CC(=O)N[C@@H](CSC(=O)Nc1ccccc1F)C(=O)O`, the IC50 (in the series with OVCAR-3 [1]; in [2]; in the series on UACC-62 [3]) was greater than 200 µM throughout.

On to `COc1ccccc1CNC(=O)SC[C@H](NC(C)=O)C(=O)O`, for which the IC50 (in the series with OVCAR-3 [1]; in series [2]; in the series on UACC-62 [3]) was greater than 200 µM throughout.

With `CC(=O)N[C@@H](CSC(=O)Nc1ccc([N+](=O)[O-])cc1Cl)C(=O)O`, the IC50 (with OVCAR-3 [1]; in series [2]; in the series with UACC-62 [3]) was greater than 200 µM each time.

On to `CC(=O)N[C@@H](CSC(=O)Nc1ccc(I)cc1)C(=O)O`, for which the IC50 in the series on OVCAR-3 [1] was greater than 200 µM; in [2], greater than 200 µM; in the series with UACC-62 [3], 46.2 µM.

Regarding `CSc1ccccc1NC(=O)SC[C@H](NC(C)=O)C(=O)O`, the IC50 (in the series on OVCAR-3 [1]; in series [2]; in the series on UACC-62 [3]) was greater than 200 µM throughout.

On to `CC(=O)N[C@@H](CSC(=O)Nc1ccc(F)cc1)C(=O)O`, for which the result with UACC-62 [4], with OVCAR-3 [6] and in the series with SK-MEL-2 [9] was inactive. Besides, the IC50 in the series with SK-MEL-2 [5] is 0.43 µM; with OVCAR-3 [1], greater than 200 µM; in series [2], 114 µM; in the series on UACC-62 [3], 0.036 µM. Also, the figures for the solubility in series [7] and in series [8] were 26 mg/mL (≈ 86.6 mM) and 388 mg/mL (≈ 1290 mM), respectively. Further, the “Ratio IC50” value in the series on UACC-62 [10] turned out to be 328; with SK-MEL-2 [11], 279.

`CC(=O)N[C@@H](CSC(=O)Nc1ccc(C(F)(F)F)cc1[N+](=O)[O-])C(=O)O`: the IC50 (in the series with OVCAR-3 [1]; in series [2]; in the series on UACC-62 [3]) was greater than 200 µM throughout.

With `CC(=O)N[C@@H](CSC(=O)NCc1ccc(Cl)cc1)C(=O)O`, the 50% inhibitory concentration (IC50) (in the series on OVCAR-3 [1]; in series [2]; in the series on UACC-62 [3]) was greater than 200 µM in each case.

With `COc1ccc(OC)c(NC(=O)SC[C@H](NC(C)=O)C(=O)O)c1`, the half-maximal inhibitory concentration (IC50) (in the series on OVCAR-3 [1]; in series [2]; in the series on UACC-62 [3]) was greater than 200 µM each time.

`COc1ccccc1NC(=O)SC[C@H](NC(C)=O)C(=O)O`: the half-maximal inhibitory concentration (IC50) (with OVCAR-3 [1]; in series [2]; in the series on UACC-62 [3]) was greater than 200 µM each time.

Consider `CC(=O)N[C@@H](CSC(=O)Nc1ccccc1)C(=O)O`, for which the half-inhibitory concentration (IC50) with OVCAR-3 [1] was determined as 153 µM; in series [2], 178 µM; in the series on UACC-62 [3], 125 µM.

On to `CN(C)/N=N/c1[nH]cnc1C(N)=O` [DACARBAZINE], for which the IC50 in the series on SK-MEL-2 [5] is 120 µM; in the series with OVCAR-3 [1] it was 17.7 µM; in [2], 7.67 µM; with UACC-62 [3] it was 11.8 µM.

Take `CC(=O)N[C@@H](CSC(=O)Nc1cccc(Cl)c1)C(=O)O`: the IC50 (in the series on OVCAR-3 [1]; in [2]; with UACC-62 [3]) was greater than 200 µM each time.

For the compound `CC(=O)N[C@@H](CSC(=O)Nc1ccccc1Cl)C(=O)O`, the half-maximal inhibitory concentration (IC50) (with OVCAR-3 [1]; in series [2]; in the series on UACC-62 [3]) was greater than 200 µM each time.

On to `CC(=O)N[C@@H](CSC(=O)Nc1ccc(Cl)cc1)C(=O)O`, for which the outcome (with UACC-62 [4]; in the series with PC-3; in the series on OVCAR-3 [6]; with A-431; in series [14]; in the series on UO-31) was inactive. The result with UACC-62 [15], with SK-MEL-2 [9], in the series with NCI-H226 and in the series with UACC-62 [16] was inactive. The IC50 in the series on SK-MEL-2 [5] was 0.008 µM; with OVCAR-3 [1] it was greater than 200 µM; in series [12], 522 µM; in series [2], 8.13 µM; in the series on UACC-62 [3], 0.024 µM. Also, the Activity entry in the series on UACC-62 [13] was “Dose-dependent effect”. Further, the solubility in series [7] is 26 mg/mL (≈ 82.1 mM); in series [8] it was 721 mg/mL (≈ 2280 mM). Moreover, the “Ratio IC50” value in the series with UACC-62 [10] stood at 490; in the series on SK-MEL-2 [11] it was 16000.

On to `COc1ccc(NC(=O)SC[C@H](NC(C)=O)C(=O)O)cc1`, for which the IC50 with OVCAR-3 [1] was greater than 200 µM; in series [2], greater than 200 µM; in the series with UACC-62 [3], 75.2 µM.

Regarding `CC(=O)N[C@@H](CSC(=O)Nc1cccc2ccccc12)C(=O)O`, the half-inhibitory concentration (IC50) (in the series with OVCAR-3 [1]; in series [2]; in the series with UACC-62 [3]) was greater than 200 µM in each case.

Regarding `CC(=O)N[C@@H](CSC(=O)Nc1cc(Cl)cc(Cl)c1)C(=O)O`, the IC50 (with OVCAR-3 [1]; in series [2]; with UACC-62 [3]) was greater than 200 µM in each case.

Regarding `CC(=O)N[C@@H](CSC(=O)Nc1ccc(Br)cc1)C(=O)O`, the outcome in the series with UACC-62 [4], with OVCAR-3 [6] and with SK-MEL-2 [9] was inactive. The IC50 is 0.12 µM with SK-MEL-2 [5], greater than 200 µM with OVCAR-3 [1], 63.5 µM in [2] and 0.32 µM in the series with UACC-62 [3]. Moreover, the solubility in series [7] is 24 mg/mL (≈ 66.4 mM); in series [8], 50 mg/mL (≈ 138 mM). Further, the “Ratio IC50” value with UACC-62 [10] is reported as 37; in the series with SK-MEL-2 [11] it was 1000.
